Only some compounds are listed: those with a hit (about 1.4% of all), similar ones and a draw of the others.
HCV NS3 hel inh: inhibitors of HCV NS3 helicase, primary screen, biochemical, Cy5 molecular beacon fluorescence; Hepatitis C virus NS3 helicase; NS3 helicase DNA unwinding; inhibition, % at 10.9 µM; actives 0.56% (n = 290,000); AID 1800, 2009;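 active = inhibition above the mean of all tested compounds plus 3 SD, set per campaign, cut at about 35% in these data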
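Test system: hepatitis C virus NS3 helicase domain fragment enzyme. Also added: annealed dual-labelled DNA beacon duplex, ATP-started. Timing: 60 min unwinding reaction at 25 °C after ATP addition. Technique: Cy5 fluorescence. Measure: % inhibition of unwinding.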
EBNA-1 inhibitor: EBNA-1 DNA-binding inhibitors, primary screen, biochemical, fluorescence polarization; actives 0.34% (n = 300,000); inhibition, % at 14.8 µM; in the data active = inhibition above about 28%
ZTA counter: counter-screen for EBNA-1 inhibitors: inhibitors of Epstein-Barr virus ZTA; P03206; ZTA-DNA binding, fluorescence polarization; inhibition, % at 11 µM; actives 0.15% (n = 320,000); in the data active = inhibition above about 33%
Target sequence (P03206 whole entry, looked up): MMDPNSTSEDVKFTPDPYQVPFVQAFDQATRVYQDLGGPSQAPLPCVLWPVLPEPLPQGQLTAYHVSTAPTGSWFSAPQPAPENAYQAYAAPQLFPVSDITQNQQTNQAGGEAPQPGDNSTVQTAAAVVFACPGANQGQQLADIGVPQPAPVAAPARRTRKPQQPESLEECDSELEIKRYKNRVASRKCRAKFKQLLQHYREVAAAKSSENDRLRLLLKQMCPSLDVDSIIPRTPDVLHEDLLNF
Fh CTSL1 inh: Fasciola hepatica cathepsin L1 inhibitors, primary screen, counter-screen for PFM18AAP inhibitor project, biochemical, QFRET, fluorogenic peptide substrate. inhibition, % at 5.96 µM. actives 0.49% (n = 300,000). recombinant F. hepatica cathepsin L1, Z-Leu-Arg-MCA fluorescence;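 active = inhibition above the mean of all tested compounds plus 3 SD, set per screening campaign, cut at about 17% in these data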
NS3 hel confirm: HCV NS3 helicase inhibitors, retest, confirmation, biochemical, Cy5 molecular beacon fluorescence, triplicate. NS3 helicase DNA unwinding. inhibition, % at 10.9 µM. shares compounds with HCV NS3 hel inh. actives 31% (n = 1,600);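 active = inhibition above the mean of all tested compounds plus 3 SD, cutoff set per campaign, cut at about 36% in these data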
DNA FID counter: compounds displacing fluorescent DNA intercalator, artefact control for HCV NS3 helicase inhibitor project, biochemical, FID fluorescence, triplicate | actives 4% (n = 1,600) | inhibition, % at 7.9 µM | shares compounds with HCV NS3 hel inh | DNA fluorescent intercalator displacement; in the data active = inhibition above about 37%;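 also: higher means more displacement of ethidium bromide from the DNA hairpin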
FID counter DR: compounds displacing fluorescent intercalator from DNA, dose response, counter-screen for HCV NS3 helicase inhibitor project, biochemical, fluorescence | 120 tested, under 10 active | AID 2172, 2009 | fluorescent intercalator displacement from DNA | shares compounds with HCV NS3 hel inh | IC50, µM; call rule not given here
Of the large screens only hits and unclear results are named; the others gave an inactive call (follow-up assays come after a bar, where shown).

COc1ccc(C2CC(c3cccs3)=NN2C(=O)c2ccccc2)cc1OC (centres undefined)	none
CC(=O)c1cccc(NS(=O)(=O)c2ccc(C(=O)Nc3ccccc3)cc2)c1	HCV NS3 hel inh 42 | NS3 hel confirm inactive | DNA FID counter inactive
Cc1cccc(OCC(=O)Nc2cc(NC(=O)COc3cccc(C)c3)cc(C(=O)O)c2)c1	HCV NS3 hel inh 41 | NS3 hel confirm 63 | DNA FID counter inactive
CCOc1ccc(N(CC(=O)NCc2ccccc2Cl)S(=O)(=O)c2c(C)noc2C)cc1	HCV NS3 hel inh 40 | NS3 hel confirm inactive | DNA FID counter inactive
O=S1(=O)NC2c3ccccc3CC2O1 (centres undefined)	HCV NS3 hel inh 40 | NS3 hel confirm inactive | DNA FID counter inactive
CC(=O)C1=C(O)C(=O)N(c2ccc(Br)cc2)C1c1ccc(Cl)cc1 (centres undefined)	HCV NS3 hel inh 37.5 | NS3 hel confirm 79.6 | DNA FID counter inactive
Cc1nc2c(N=Nc3ccccc3F)c(N)nn2c(N)c1C#N	none
CCC1C(C#N)=C(SCC(N)=O)NC2=C1C(=O)CC(C)(C)C2 (centres undefined)	none
CCc1sc(C(C2C(=O)CC(C)(C)CC2=O)C2C(=O)CC(C)(C)CC2=O)cc1[N+](=O)[O-]	HCV NS3 hel inh 59 | NS3 hel confirm 68 | DNA FID counter inactive
O=C(NCCCn1ccnc1)c1ccc(Br)cc1	none
COC(=O)N/N=C/c1c[nH]c2ccccc12	none
O=C1CC2(CCN(C(=O)COc3ccccc3)CC2)Oc2ccccc21	none (no result: HCV NS3 hel inh)
C=CCn1c(SCc2nc3sc(C(=O)O)c(C)c3c(=O)[nH]2)nnc1-c1ccccc1	HCV NS3 hel inh 41 | NS3 hel confirm inactive | DNA FID counter inactive
CCCc1nc(SCC(=O)O)c2sc(=S)n(-c3ccccc3)c2n1	HCV NS3 hel inh 37 | NS3 hel confirm inactive | DNA FID counter inactive
CCN(CC)c1ccc(S(=O)(=O)Nc2cc(Cl)ccc2Cl)cc1NC(=S)NC(=O)C1CCCC1	HCV NS3 hel inh 58 | NS3 hel confirm inactive | DNA FID counter inactive
OCCCNC(=S)Nc1ccc2nc(-c3ccccn3)c(-c3ccccn3)nc2c1	none
O=C(Cn1c(=O)c2sccc2n(Cc2ccc([N+](=O)[O-])cc2)c1=O)NCCc1ccccc1	none
C=CCn1c(SCc2nc3sc(C(=O)O)c(C)c3c(=O)[nH]2)nnc1-c1ccc(C(C)(C)C)cc1	none
C/C(=N\NC(=O)CC1(C)OCCO1)c1cccs1	HCV NS3 hel inh 45.8 | NS3 hel confirm inactive | DNA FID counter inactive
O=C(N/N=C/C=C/c1ccco1)c1ccncc1	none
Cc1cc(Cl)ccc1Oc1ccccc1C(=O)CC#N	HCV NS3 hel inh 36.6 | NS3 hel confirm 53.1 | DNA FID counter inactive | FID counter DR inactive
C=CCN=c1scc(-c2ccco2)n1/N=C/c1ccc(O)c(O)c1O	HCV NS3 hel inh 40 | NS3 hel confirm inactive | DNA FID counter inactive
COc1ccc(OC)c(/C=C2\SC(=S)N(C(C(=O)O)c3ccccc3)C2=O)c1 (centres undefined)	HCV NS3 hel inh 47 | NS3 hel confirm 84 | DNA FID counter inactive
CCOC(=O)N1CCN(Cc2nc3c(c(=O)n(C)c(=O)n3C)n2Cc2ccccc2C)CC1	HCV NS3 hel inh 61 | NS3 hel confirm inactive | DNA FID counter inactive
COc1ccccc1C(=O)CC(=O)C(=O)Nc1cccc([N+](=O)[O-])c1C	HCV NS3 hel inh 37 | NS3 hel confirm inactive | DNA FID counter inactive
O=C(O)CCC(=O)N1N=C(c2c(-c3ccccc3)c3cc(Cl)ccc3[nH]c2=O)CC1c1ccco1 (centres undefined)	HCV NS3 hel inh 41 | NS3 hel confirm 48 | DNA FID counter inactive
CCC(C)(C(=O)NC1CCCCC1)N(Cc1ccco1)C(=O)c1ccc2c(c1)OCO2 (centres undefined)	HCV NS3 hel inh 36.4 | NS3 hel confirm inactive | DNA FID counter inactive
Cc1cc2nc(=O)c(/C=C3\C=Nc4ccccc43)c(N)n2o1	HCV NS3 hel inh 43 | NS3 hel confirm inactive | DNA FID counter inactive
CCN1CCN(CCNC(=O)c2ccc(CS(=O)(=O)c3ccccc3C)o2)CC1	none
CCOC(=O)c1cc2c(=O)n3ccccc3nc2n(Cc2ccco2)c1=NC(=O)c1ccc(OC)cc1OC	HCV NS3 hel inh 51 | NS3 hel confirm inactive | DNA FID counter inactive
Cc1cc(Cl)ccc1OCC(=O)NC(=S)Nc1ccc(Cl)cn1	none (no result: EBNA-1 inhibitor, ZTA counter, Fh CTSL1 inh)
Cc1c2ccccc2nc2c(F)c(NC(C)C)c(F)c(F)c12	HCV NS3 hel inh 44 | NS3 hel confirm inactive | DNA FID counter inactive
Cc1cc(/C=C2\SC(=S)NC2=O)c(C)n1-c1ccccc1	HCV NS3 hel inh 39 | NS3 hel confirm inactive | DNA FID counter inactive
Cc1ccc(C(CCN(Cc2ccccc2)C(=O)c2ccco2)c2ccco2)cc1 (centres undefined)	HCV NS3 hel inh 54 | NS3 hel confirm 55 | DNA FID counter inactive | FID counter DR inactive
CCCOc1ccc(/C(O)=C2\C(=O)C(=O)N(c3ccccn3)C2c2ccccc2F)cc1C (centres undefined)	HCV NS3 hel inh 47 | NS3 hel confirm 94 | DNA FID counter inactive | FID counter DR inactive
O=C(CN1c2cccc3cccc(c23)S1(=O)=O)Nc1cccc(S(=O)(=O)N2CCOCC2)c1	none
Cc1cccc(OCC(=O)NCCCNC(=O)c2cccnc2)c1	none
Cc1scc(C(=O)N/N=C/c2ccco2)c1C	none
Cc1cc(NC(=O)CC(C)C)c(=O)n(Cc2cccc(F)c2)c1	HCV NS3 hel inh 39 | NS3 hel confirm inactive | DNA FID counter inactive
Cc1cc(/C=C2\SC(=S)NC2=O)c(C)n1-c1ccc(O)cc1	HCV NS3 hel inh 45 | NS3 hel confirm inactive | DNA FID counter inactive
Fc1ccc(Nc2ncnc3ccccc23)cc1	none
Cc1ccc(C)c(SCC(=O)OC/C(O)=C(\C#N)c2nc3ccccc3[nH]2)c1	none (no result: EBNA-1 inhibitor, ZTA counter, Fh CTSL1 inh)
COc1ccc(C(=O)CC(=O)C(=O)Nc2cccc([N+](=O)[O-])c2C)cc1	none
S=c1[nH]nc(-c2ccco2)n1/N=C/c1ccc(Cl)cc1Cl	none
COc1ccc(C2C3=C(CCCC3=O)N(CC(=O)O)C3=C2C(=O)CCC3)cc1Cl	none
COc1ccc(CCNC(=O)c2cc3c(=O)n4cccc(C)c4nc3n(Cc3ccco3)c2=N)cc1OC	HCV NS3 hel inh 38 | NS3 hel confirm inactive | DNA FID counter inactive
COc1ccc(C(=O)N(C)CCCC2CCCC2)cc1OC1CCN(C(C)=O)CC1	none
O=C1/C(=C/C=C/c2ccco2)SC(=S)N1c1ccc(O)cc1	HCV NS3 hel inh 51 | NS3 hel confirm 91 | DNA FID counter inactive | FID counter DR inactive
C[C@H]1c2cccc(O)c2C(O)=C2C(=O)[C@]3(O)C(O)=C(C(N)=O)C(=O)[C@@H](N(C)C)[C@@H]3[C@@H](O)[C@@H]21	none (no result: HCV NS3 hel inh)
